# Screening data deposited in PubChem by several laboratories.
# Shown is part of a subset that was picked to be rich in hits.
# CHOP UPR activ: apoptotic UPR (CHOP) activation; CHO-CHOP luciferase reporter, luminescence; percent of tunicamycin response over DMSO baseline; activation, % at 10 µM; 330,000 tested, 0.34% active;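 active = at 10 µM dose, activation of 40% or more, normalized to positive control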
#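 Evaluation: % reporter activation, DMSO baseline versus tunicamycin full activation; System: CHO-CHOP luciferase reporter cell line; Input: 500 cells/well; Incubation: 6 h compound treatment, 37 °C; Measured by: Steady-Glo luciferase luminescence; Dosing: one dose, 10 µM in 0.5% DMSO; Buffer or medium: F12 medium, 10% FBS; Benchmarks: positive tunicamycin 10 µg/mL, negative DMSO alone.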
# Dynein cargo inh: blocks dynein driven cargo transport along microtubules. 3617.4 mouse cells, GR-EGFP nuclear translocation imaging; test concentration mostly 20 µM; stimulated with dexamethasone, 1 µM; hits give low values. z-score, hits read low. 220,000 tested, 0.47% active. AID 1381;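 active = plate z-score of nuclear minus cytoplasmic receptor signal below a set negative limit, without overly bright fluorescence or cell loss, cut at about -3.5 in these data, passing the limit was not always enough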;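 also: z-score of nuclear minus cytoplasmic ring GR-EGFP intensity difference per well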
#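 Buffer or medium – tet-free medium with charcoal-stripped serum · Signal – automated 10x imaging of fixed Hoechst-stained cells · Also added – dexamethasone agonist, 1.0 µM final, for 30 min · Incubation – induction 48 h, compound 1 h, agonist 30 min · Read-out – GR-EGFP nuclear translocation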
# B2AR ag: agonists of human beta-2 adrenergic receptor inducing internalization; P07550; Am2.2-beta2AR cells, FAP receptor internalization, flow cytometry; response, % (no concentration beside the values); 340,000 tested, 0.43% active; AID 504454;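 active = response above a set limit, near 3 SD of response in nonfluorescent compounds, cut at about 42% in these data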
# p-CIP stab down: compounds decreasing mouse p/CIP protein stability; F442A p/CIP-EGFP cells, EGFP fluorescence, 16 h; decrease of EGFP signal, % at 10 µM; 290,000 tested, 0.01% active;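 active = EGFP signal decrease of at least 30% at 10 µM or well 3 SD below plate mean, unless failing retest; inactive = the rest, including hits failing retest or dose response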
# Target sequence (Q05BA5 1-1403): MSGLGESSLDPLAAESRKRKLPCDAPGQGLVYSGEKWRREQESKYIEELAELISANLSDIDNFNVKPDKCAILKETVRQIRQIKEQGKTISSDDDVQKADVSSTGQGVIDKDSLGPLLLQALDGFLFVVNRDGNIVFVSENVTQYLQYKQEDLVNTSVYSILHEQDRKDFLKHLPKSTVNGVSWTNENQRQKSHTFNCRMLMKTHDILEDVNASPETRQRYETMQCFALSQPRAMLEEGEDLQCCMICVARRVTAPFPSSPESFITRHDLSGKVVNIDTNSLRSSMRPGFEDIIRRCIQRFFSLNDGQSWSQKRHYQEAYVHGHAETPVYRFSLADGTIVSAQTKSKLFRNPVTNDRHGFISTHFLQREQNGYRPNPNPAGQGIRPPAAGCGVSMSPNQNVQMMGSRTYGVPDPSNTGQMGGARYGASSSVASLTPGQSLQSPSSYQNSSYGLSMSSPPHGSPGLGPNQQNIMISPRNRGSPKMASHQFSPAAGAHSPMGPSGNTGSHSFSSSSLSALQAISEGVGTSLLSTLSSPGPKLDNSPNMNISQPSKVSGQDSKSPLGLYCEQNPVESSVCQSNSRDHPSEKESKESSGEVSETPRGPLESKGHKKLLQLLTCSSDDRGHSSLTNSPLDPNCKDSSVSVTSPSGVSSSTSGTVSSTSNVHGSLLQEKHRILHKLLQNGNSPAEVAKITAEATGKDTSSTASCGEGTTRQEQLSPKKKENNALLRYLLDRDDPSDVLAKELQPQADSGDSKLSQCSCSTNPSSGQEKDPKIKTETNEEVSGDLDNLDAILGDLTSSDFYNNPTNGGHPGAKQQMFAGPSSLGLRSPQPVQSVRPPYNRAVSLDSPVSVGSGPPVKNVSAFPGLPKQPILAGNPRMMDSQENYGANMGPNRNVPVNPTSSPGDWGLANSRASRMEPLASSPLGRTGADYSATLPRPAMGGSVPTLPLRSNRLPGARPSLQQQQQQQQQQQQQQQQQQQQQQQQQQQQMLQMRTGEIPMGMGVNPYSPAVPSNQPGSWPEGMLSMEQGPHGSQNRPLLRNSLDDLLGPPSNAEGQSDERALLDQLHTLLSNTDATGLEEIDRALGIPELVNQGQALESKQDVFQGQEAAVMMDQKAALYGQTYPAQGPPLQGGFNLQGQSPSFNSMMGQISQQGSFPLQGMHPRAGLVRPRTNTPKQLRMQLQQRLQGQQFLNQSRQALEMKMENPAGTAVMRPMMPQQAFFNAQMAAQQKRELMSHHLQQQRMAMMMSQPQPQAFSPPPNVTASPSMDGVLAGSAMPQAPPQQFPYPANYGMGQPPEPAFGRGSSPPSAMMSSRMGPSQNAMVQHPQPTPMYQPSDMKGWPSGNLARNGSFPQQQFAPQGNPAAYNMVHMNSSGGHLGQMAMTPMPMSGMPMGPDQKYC
# CHOP inh: CHOP inhibition in unfolded protein response | CHO-K1 CHOP-promoter luciferase, tunicamycin-induced, 15-18 h | inhibition, % at 10 µM | 220,000 tested, 3.8% active | AID 2732;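 active = compounds that reduced the stress-induced luciferase reporter signal by more than about 70% of percent inhibition, limit read from the data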
# UPR XBP1 act: activators of adaptive arm of unfolded protein response (XBP1) | activation, % at 20 µM | 330,000 tested, 0.33% active | CHO-XBP1 luciferase reporter, IRE1-XBP1 UPR activation, luminescence; percent of tunicamycin response, DMSO as zero | AID 463104;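 active = versus positive control, 20 µM dose yields 30% or more activation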
#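 assay system = CHO-XBP1 luciferase reporter cells | amount = 1000 cells/well | buffer or medium = F12 plus 10% FBS | compound dosing = single point, 20 µM final compound, 1% DMSO | incubation = 16-18 h cell attachment at 37 °C, then 6 h compound exposure | detection = Steady-Glo luminescence read | controls = tunicamycin 10 µg/mL and vehicle-only wells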
# Hits are given with their value; i = inactive; nt = no result given.
SMILES,CHOP UPR activ,Dynein cargo inh,B2AR ag,p-CIP stab down,CHOP inh,UPR XBP1 act
C=C(C)[C@H]1Cc2c(ccc3c2O[C@@H]2COc4cc(OC)c(OC)cc4[C@@H]2C3=O)O1,nt,nt,nt,nt,i,nt
C[C@@H]1O[C@H](C[N+](C)(C)C)CS1,nt,nt,nt,nt,i,nt
CCCCCn1c(=O)c(C(=O)Nc2cnccn2)c(O)c2ccccc21,i,i,i,i,104,i
CCOC(=O)c1c(-n2c(C)cc(/C=C3\C(=O)NC(=O)N(C)C3=O)c2C)sc2c1CCCC2,i,i,i,i,77,i
Cc1cc(OC(=O)c2ccco2)c2c3c(c(=O)oc2c1)CCCC3,i,i,i,i,76,i
NC(CCCCCP(=O)(O)O)C(=O)O (stereo not drawn),nt,nt,nt,nt,i,nt
COc1ccc(Cl)cc1N=Cc1c(O)n(C)c(=O)n(C)c1=O,i,nt,57,i,nt,i
CC1=CC(C)CC(C)OC(=O)CC(c2ccc(O)cc2)NC(=O)C(Cc2c(Br)[nH]c3ccccc23)N(C)C(=O)C(C)NC(=O)C(C)C1 (stereo not drawn),nt,nt,50,nt,nt,nt
Cc1sc2c(c1C)C(c1ccc(C(C)(C)C)cc1)=NCC(=O)N2CC(=O)Nc1nccs1,i,i,i,i,84,i
CCn1nc(-c2ccccc2)nc2c(=O)n(C)c(=O)nc1-2,i,i,69,i,108,i
COC(=O)C1=C(C(=O)OC)SC2(S1)C(C(=O)OC)=C(C(=O)OC)Sc1c2ssc1=O,nt,nt,58,nt,nt,nt
CC(C)=CCc1c(O)cc2c(c1O)C(=O)CC(c1ccc(O)cc1)O2 (stereo not drawn),i,i,i,i,77,i
CSc1ccc(C(=O)C2CCCN(Cc3cc4ccccc4[nH]3)C2)cc1 (stereo not drawn),i,i,i,i,70,i
CN1CCCC1CCOC(C)(c1ccccc1)c1ccc(Cl)cc1 (stereo not drawn),nt,nt,i,nt,i,nt
CN1CCN(c2ccc3ccccc3n2)CC1,nt,nt,nt,nt,i,nt
CCCCn1c(=O)c(C(=O)Nc2ccccc2S(N)(=O)=O)c(O)c2ccccc21,i,i,i,i,77,i
NC(Cn1oc(=O)[nH]c1=O)C(=O)O (stereo not drawn),nt,nt,nt,nt,i,nt
Cc1ccc(OCC(=O)N2CCN(C3CCC(c4ccccc4)CC3)CC2)cc1 (stereo not drawn),i,i,i,i,93,i
CCCCCn1c(=O)c(C(=O)Nc2cc(C)ccn2)c(O)c2ccccc21,i,nt,i,i,nt,i
Cc1cc(OC(=O)c2cccs2)c2c3c(c(=O)oc2c1)CCCC3,i,i,i,i,i,i
Nc1ncnc2c1ncn2[C@@H]1O[C@H](COP(=O)(O)CP(=O)(O)OP(=O)(O)O)[C@H](O)C1O (stereo partly drawn),nt,nt,nt,nt,i,nt
Cc1nc(-c2ccc(-c3ccc(C(=O)N4CCc5cc6c(cc54)C4(CCN(C)CC4)CO6)cc3)c(C)c2)no1,nt,nt,nt,nt,i,nt
COc1ccccc1N=Cc1c(O)n(C)c(=O)n(C)c1=O,i,i,i,i,i,i
CCCCn1c(O)c(C(C)=Nc2ccc(OCC)cc2)c(=O)[nH]c1=O,i,i,i,i,95,i
CCCCCn1c(=O)c(C(=O)Nc2nc(CC(=O)OCC)cs2)c(O)c2ccccc21,i,i,i,i,92,i
SMILES,CHOP UPR activ,Dynein cargo inh,B2AR ag,p-CIP stab down,CHOP inh,UPR XBP1 act
CS(=N)(=O)CC[C@H](N)C(=O)O (stereo partly drawn),nt,nt,nt,nt,i,nt
CCCCCn1c(=O)c(C(=O)Nc2ccccc2S(N)(=O)=O)c(O)c2ccccc21,i,i,i,i,82,i
Cc1cc(/C=C2\C(=O)NC(=O)N(c3ccc(Cl)cc3)C2=O)c(C)n1-c1sc2c(c1C#N)CCCC2,i,i,i,i,i,i
CC(C)[C@]12O[C@H]1[C@@H]1O[C@]13[C@]1(O[C@H]1C[C@H]1C4=C(CC[C@@]13C)C(=O)OC4)[C@@H]2O,nt,nt,nt,i,103,nt
CCCCCn1c(=O)c(C(=O)Nc2ccccc2C)c(O)c2ccccc21,i,nt,i,i,nt,i
CCCCCCn1c(=O)c(C(=O)Nc2nnc(C)s2)c(O)c2ccccc21,i,i,nt,i,i,i
